Where no end group is shown, it is not given here.
Assay: Tryptophan fluorescence of peptides in phosphate buffer without lipid
Format: physicochemical
Conditions: no lipid; from fluorescence and CD
Outline: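 7 μM peptide in buffer without liposomes, pH 8 or 4 (adjusted with dilute NaOH/HCl), temperature-controlled. Trp emission 310–450 nm, excitation 295 nm, slits 2–4/2 nm; CD spectra recorded in parallel.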

Row | Compound | State of the peptide in aqueous solution (solubility / aggregation)
1 | CC[C@H](C)[C@H](NC(=O)[C@@H]1CCCN1C(=O)[C@H](CC(N)=O)NC(=O)[C@H](CCC(N)=O)NC(=O)[C@H](CCC(=O)O)NC(=O)[C@H](C)NC(=O)[C@H](C)N)C(=O)N[C@@H](Cc1ccc(O)cc1)C(=O)N[C@@H](Cc1c[nH]c2ccccc12)C(=O)N[C@@H](C)C(=O)N[C@@H](CCCNC(=N)N)C(=O)N[C@@H](Cc1ccc(O)cc1)C(=O)N[C@@H](C)C(=O)N[C@@H](CC(=O)O)C(=O)N[C@@H](Cc1c[nH]c2ccccc12)C(=O)N[C@@H](CC(C)C)C(=O)N[C@@H](Cc1ccccc1)C(=O)N[C@H](C(=O)N[C@H](C(=O)N1CCC[C@H]1C(=O)N[C@@H](CC(C)C)C(=O)N[C@@H](CC(C)C)C(=O)N[C@@H](CC(C)C)C(=O)N[C@@H](CC(C)C)C(=O)N[C@@H](CC(=O)O)C(=O)N[C@@H](CC(C)C)C(=O)N[C@@H](C)C(=O)N[C@@H](CC(C)C)C(=O)N[C@@H](CC(C)C)C(=O)N[C@H](C(=O)N[C@@H](CC(=O)O)C(=O)N[C@@H](C)C(=O)N[C@@H](CC(=O)O)C(=O)N[C@@H](CCC(=O)O)C(=O)NCC(=O)N[C@H](C(=O)O)[C@@H](C)O)C(C)C)[C@@H](C)O)[C@@H](C)O [WT, reference compound] | unfolded and monomeric
2 | AAEQNPIYWARYADWLFTDLPLLLLDLLALLVDADEGT [3D] | aggregated state of the peptide in solution even at low concentrations
3 | AAEQNPIYWARYADWLFTTPLLLLALALLVDADEGT [D25A] | probably, more aggregated in solution
4 | AAEQNPIYWARYADWLFTTPLLLLELALLVDADEGT [D25E] | remain soluble and monomeric in solution
5 | AAEQNPIYWARYAEWLFTTPLLLLDLALLVDADEGT [D14E] | remain soluble and monomeric in solution

Source: article PMC2862812 (Biochimica et biophysica acta, 2009)
